Reference: ChEMBL document CHEMBL4823260, “From High-Throughput Screening to Target Validation: Benzo[d]isothiazoles as Potent and Selective Agonists of Human Transient Receptor Potential Cation Channel Subfamily M Member 5 Possessing In Vivo Gastrointestinal Prokinetic Activity in Rodents” (J Med Chem, 2021)
Values after ≈ are worked out from the molar mass of the structure shown.

Experiments:
[1] = molecular target: T1, Transient receptor potential cation channel subfamily M member 5 (Homo sapiens, UniProt Q9NZQ8); test: Agonist activity at human TRPM5 expressed in CHO-K1 cells maintained at 80 mV final holding potential by syncroPatch assay; format: cell-based
T1 sequence (Q9NZQ8 whole entry): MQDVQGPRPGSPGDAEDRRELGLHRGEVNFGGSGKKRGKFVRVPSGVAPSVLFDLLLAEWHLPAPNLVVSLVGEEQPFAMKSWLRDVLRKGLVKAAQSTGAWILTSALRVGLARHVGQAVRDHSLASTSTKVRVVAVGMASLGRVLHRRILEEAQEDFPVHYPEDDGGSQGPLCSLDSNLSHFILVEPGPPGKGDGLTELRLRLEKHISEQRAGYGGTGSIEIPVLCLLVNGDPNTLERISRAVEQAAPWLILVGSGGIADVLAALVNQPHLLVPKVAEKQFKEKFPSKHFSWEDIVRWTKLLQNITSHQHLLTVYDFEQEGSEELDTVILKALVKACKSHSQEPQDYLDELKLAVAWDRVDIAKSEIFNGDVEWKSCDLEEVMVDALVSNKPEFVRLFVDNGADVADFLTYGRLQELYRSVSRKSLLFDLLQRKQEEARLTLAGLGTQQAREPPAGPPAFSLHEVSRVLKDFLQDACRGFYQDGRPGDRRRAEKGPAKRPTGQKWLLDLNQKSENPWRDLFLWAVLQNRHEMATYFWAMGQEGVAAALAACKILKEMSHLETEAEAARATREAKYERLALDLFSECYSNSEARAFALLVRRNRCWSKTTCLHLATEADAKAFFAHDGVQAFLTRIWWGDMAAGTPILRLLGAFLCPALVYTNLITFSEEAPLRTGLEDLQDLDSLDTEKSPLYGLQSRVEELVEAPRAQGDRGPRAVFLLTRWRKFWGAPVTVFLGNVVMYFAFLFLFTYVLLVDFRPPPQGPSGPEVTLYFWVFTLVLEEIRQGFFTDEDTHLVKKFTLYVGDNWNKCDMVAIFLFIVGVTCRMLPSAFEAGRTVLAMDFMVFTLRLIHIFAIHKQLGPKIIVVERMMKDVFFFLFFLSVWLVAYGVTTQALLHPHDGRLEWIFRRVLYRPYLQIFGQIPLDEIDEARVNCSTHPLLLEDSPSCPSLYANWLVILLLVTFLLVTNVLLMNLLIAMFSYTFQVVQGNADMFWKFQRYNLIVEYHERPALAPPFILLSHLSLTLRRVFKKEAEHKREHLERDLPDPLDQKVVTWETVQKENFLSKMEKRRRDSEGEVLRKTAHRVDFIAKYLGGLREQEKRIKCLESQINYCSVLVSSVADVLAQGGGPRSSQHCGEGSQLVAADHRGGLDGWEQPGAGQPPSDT
In short: (§1)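 SyncroPatch 384 whole-cell recording at rt on CHO-K1 cells stably expressing human or mouse TRPM5. Intracellular solution had 2 mM Na-ATP and 5 μM free Ca2+. Cumulative doses 0.03–31.6 μM in 0.5% DMSO, 150 s each after 180 s vehicle. Current measured at the end of the +80 mV step, normalized to vehicle; pEC50 is the mean of ≥2 independent experiments.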

[2] = molecular target: T1, Transient receptor potential cation channel subfamily M member 5; test: Agonist activity at human TRPM5 expressed in CHO-K1 cells maintained at 80 mV final holding potential by QPatch HTX assay; format: cell-based
In short: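 Whole-cell QPatch HTX recording at rt on CHO-K1 cells with stable hTRPM5. Pipette solution HEDTA-buffered to 1 μM free Ca2+, pH 7.2. Cells held at 0 mV; 0.1 Hz protocol with steps to −80/+80 mV and a ramp. Current taken at the end of the first +80 mV step, no leak subtraction. Increase expressed relative to vehicle current (100%).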

[3] = Efflux ratio of apparent permeability across basolateral to apical over apical to basolateral membrane in human Caco-2 cells incubated for 30 mins by LC-MS/MS analysis; format: ADME, cell-based
[4] = Intrinsic clearance in mouse liver microsomes assessed per mg protein incubated up to 30 mins in presence of NADPH by LC-MS/MS analysis; format: ADME, Microsome
[5] = molecular target: T2, Transient receptor potential cation channel subfamily M member 5 (Mus musculus, UniProt Q9JJH7); test: Agonist activity at mouse TRPM5 expressed in CHO-K1 cells maintained at 80 mV final holding potential by syncroPatch assay; format: cell-based; in short: as §1
T2 sequence (Q9JJH7 whole entry): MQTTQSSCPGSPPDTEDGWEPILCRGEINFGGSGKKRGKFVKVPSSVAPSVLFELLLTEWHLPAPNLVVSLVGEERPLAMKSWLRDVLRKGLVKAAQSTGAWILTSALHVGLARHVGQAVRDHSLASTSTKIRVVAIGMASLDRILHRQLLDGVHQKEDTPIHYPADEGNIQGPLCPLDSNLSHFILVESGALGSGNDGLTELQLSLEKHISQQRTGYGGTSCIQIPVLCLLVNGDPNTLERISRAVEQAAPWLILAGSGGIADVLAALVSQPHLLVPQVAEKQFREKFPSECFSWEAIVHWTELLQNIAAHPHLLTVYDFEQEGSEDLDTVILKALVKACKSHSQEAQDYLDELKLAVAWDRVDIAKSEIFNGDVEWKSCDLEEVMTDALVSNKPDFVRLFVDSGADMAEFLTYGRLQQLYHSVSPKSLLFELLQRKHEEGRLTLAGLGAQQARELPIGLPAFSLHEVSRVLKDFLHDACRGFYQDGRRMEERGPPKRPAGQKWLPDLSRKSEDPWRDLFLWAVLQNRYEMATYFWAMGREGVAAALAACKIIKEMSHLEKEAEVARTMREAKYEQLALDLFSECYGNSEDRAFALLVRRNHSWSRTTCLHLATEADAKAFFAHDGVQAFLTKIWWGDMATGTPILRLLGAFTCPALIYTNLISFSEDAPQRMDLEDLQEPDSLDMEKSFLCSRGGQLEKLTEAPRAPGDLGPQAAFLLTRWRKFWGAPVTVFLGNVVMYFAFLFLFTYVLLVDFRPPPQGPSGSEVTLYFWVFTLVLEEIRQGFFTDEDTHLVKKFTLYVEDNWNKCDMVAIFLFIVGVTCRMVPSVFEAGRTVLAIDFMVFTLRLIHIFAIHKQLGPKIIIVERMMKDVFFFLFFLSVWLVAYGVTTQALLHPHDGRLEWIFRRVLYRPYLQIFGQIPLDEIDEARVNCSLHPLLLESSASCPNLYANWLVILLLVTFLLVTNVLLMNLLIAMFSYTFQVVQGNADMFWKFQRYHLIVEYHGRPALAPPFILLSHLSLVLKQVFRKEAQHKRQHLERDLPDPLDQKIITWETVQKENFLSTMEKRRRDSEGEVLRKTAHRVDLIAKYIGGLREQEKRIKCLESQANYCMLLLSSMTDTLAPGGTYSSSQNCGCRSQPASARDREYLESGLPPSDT

[6] = molecular target: Transient receptor potential cation channel subfamily M member 4 (Homo sapiens, UniProt Q8TD43); test: Agonist activity at human TRPM4 expressed in CHO cells assessed as change in membrane potential by FLIPR assay
[7] = molecular target: Transient receptor potential cation channel subfamily A member 1 (Homo sapiens, UniProt O75762); test: Agonist activity at human TRPA1 expressed in HEK cells assessed as increase in menthol-induced intracellular calcium level incubated for 2 hrs by FLIPR assay; format: cell-based
In short: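 HEK cells stably expressing hTRPA1, plated at 20,000/well 24 h ahead, loaded with calcium-6 dye plus 2.5 mM probenecid for 2 h at 37 °C. First FLIPR addition: 11-point 1:3 concentration series, read for 5 min, scaled to (−)menthol 1 mM final (100% control); pEC50 fitted. Final DMSO 0.5%; run at 37 °C.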

[8] = molecular target: Transient receptor potential cation channel subfamily V member 1 (Homo sapiens, UniProt Q8NER1); test: Agonist activity at human TRPV1 expressed in CHO cells assessed as increase in capsaicin-induced intracellular calcium level measured after 1 hr by FLIPR assay; format: cell-based
In short: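 CHO cells stably expressing hTRPV1, plated at 10,000/well 24 h before the assay. Loaded with calcium-6 dye plus 2.5 mM probenecid for 1 h at 37 °C and 1 h at rt. FLIPR dual-addition protocol; agonist potency derived as pEC50.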

[9] = molecular target: Transient receptor potential cation channel subfamily M member 8 (Homo sapiens, UniProt Q7Z2W7); test: Agonist activity at human TRPM8 expressed in HEK cells assessed as increase in menthol-induced intracellular calcium level measured after 1 hr by FLIPR assay; format: cell-based
In short: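 HEK cells with stable hTRPM8, 20,000/well on poly-D-lysine plates 24 h ahead. Loaded with calcium-6 dye and 2.5 mM probenecid, 1 h at 37 °C then 1 h at rt. First-addition calcium rise scaled to (−)menthol 100 μM final (100% control); pEC50 derived from the concentration–response. Final DMSO 0.5%; assay at rt.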

[10] = Intrinsic clearance in human liver microsomes assessed per mg protein incubated up to 30 mins in presence of NADPH by LC-MS/MS analysis; format: ADME, Microsome
[11] = Apparent permeability across apical to basolateral membrane in human Caco-2 cells incubated for 30 mins by LC-MS/MS analysis; format: ADME, cell-based
[12] = Solubility of the compound in phospahte-buffered saline buffer at pH 7.4 incubated for 2 hrs by HPLC/UV analysis; format: physicochemical; conditions: phosphate-buffered saline
[13] = molecular target: Transient receptor potential cation channel subfamily V member 4 (Homo sapiens, UniProt Q9HBA0); test: Agonist activity at human TRPV4 expressed in HEK cells assessed as increase in GSK1016790A-induced intracellular calcium level measured after 1 hr by FLIPR assay; format: cell-based
Chain of Transient receptor potential cation channel subfamily V member 4 (Q9HBA0 whole entry): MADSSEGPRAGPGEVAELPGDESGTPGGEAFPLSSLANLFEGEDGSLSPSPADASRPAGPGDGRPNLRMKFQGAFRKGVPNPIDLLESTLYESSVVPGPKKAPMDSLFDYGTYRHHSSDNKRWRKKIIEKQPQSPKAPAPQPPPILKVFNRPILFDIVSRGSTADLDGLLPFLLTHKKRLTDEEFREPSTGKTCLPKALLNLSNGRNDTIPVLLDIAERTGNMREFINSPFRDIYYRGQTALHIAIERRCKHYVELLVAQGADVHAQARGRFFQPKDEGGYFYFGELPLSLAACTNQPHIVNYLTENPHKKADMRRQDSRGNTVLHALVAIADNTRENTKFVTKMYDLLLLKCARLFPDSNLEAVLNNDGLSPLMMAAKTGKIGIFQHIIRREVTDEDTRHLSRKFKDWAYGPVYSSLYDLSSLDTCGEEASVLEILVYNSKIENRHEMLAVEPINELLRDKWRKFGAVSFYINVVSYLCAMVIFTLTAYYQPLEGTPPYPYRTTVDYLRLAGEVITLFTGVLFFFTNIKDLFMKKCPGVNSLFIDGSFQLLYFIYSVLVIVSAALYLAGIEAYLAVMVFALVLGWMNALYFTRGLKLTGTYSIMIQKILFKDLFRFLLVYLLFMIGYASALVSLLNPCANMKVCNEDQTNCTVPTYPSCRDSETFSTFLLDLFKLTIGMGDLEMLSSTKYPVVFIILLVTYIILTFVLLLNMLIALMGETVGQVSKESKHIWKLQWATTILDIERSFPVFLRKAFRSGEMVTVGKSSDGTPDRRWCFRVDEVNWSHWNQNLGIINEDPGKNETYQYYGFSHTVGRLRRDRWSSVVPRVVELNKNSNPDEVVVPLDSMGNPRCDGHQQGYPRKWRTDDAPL

Chain of Transient receptor potential cation channel subfamily M member 4 (Q8TD43 whole entry): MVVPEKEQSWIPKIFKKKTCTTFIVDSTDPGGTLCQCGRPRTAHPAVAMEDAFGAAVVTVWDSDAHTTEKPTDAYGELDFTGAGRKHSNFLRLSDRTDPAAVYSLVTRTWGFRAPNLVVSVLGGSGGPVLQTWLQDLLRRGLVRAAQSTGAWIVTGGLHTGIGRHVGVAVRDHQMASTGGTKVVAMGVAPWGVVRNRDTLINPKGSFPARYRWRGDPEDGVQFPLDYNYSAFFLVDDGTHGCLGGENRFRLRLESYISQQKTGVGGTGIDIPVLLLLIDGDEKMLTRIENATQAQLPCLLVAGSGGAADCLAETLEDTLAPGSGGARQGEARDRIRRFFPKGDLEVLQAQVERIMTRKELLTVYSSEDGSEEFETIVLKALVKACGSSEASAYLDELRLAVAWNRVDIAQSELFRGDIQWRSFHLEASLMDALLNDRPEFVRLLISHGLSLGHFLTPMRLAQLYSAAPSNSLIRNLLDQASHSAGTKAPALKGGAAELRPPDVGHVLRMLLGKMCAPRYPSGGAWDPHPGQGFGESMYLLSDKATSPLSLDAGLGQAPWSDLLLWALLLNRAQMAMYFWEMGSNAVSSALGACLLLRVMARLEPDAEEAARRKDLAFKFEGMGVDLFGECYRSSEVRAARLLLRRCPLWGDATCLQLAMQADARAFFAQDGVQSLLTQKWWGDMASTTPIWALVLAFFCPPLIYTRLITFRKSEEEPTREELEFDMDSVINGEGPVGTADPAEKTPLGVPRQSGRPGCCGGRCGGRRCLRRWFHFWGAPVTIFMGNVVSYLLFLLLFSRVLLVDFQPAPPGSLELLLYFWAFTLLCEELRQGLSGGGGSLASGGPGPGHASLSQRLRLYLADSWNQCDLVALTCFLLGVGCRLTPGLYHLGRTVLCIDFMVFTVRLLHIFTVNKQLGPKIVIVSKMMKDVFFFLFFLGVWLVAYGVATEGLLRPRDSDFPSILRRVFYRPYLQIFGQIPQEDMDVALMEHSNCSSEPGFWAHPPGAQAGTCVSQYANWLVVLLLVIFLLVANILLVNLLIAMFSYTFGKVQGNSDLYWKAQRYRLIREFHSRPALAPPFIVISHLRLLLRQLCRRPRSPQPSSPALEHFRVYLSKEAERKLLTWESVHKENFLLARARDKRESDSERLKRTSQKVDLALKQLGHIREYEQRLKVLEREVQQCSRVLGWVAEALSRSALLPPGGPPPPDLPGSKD
Chain of Transient receptor potential cation channel subfamily V member 1 (Q8NER1 whole entry): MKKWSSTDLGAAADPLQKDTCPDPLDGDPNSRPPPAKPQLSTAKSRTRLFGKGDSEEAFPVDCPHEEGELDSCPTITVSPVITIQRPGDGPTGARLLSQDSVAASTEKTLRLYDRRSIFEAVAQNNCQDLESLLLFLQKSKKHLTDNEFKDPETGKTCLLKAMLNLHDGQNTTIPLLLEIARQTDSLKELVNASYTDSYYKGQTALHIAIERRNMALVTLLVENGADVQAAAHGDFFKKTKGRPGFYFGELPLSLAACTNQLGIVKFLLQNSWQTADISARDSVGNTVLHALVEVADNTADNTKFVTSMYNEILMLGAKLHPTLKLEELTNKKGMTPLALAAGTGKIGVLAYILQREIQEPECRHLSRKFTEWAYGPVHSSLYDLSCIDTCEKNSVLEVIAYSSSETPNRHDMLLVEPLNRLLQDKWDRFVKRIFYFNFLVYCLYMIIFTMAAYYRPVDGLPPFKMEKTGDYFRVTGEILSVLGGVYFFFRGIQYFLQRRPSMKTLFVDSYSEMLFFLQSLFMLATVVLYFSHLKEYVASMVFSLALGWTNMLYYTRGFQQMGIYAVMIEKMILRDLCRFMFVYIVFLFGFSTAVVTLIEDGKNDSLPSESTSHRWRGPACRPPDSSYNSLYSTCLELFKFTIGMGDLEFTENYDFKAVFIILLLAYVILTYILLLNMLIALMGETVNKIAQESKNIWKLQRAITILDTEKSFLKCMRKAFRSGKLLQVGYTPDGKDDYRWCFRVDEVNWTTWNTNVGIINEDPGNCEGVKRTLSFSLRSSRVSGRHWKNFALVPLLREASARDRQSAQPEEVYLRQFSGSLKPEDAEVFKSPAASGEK
Chain of Transient receptor potential cation channel subfamily M member 8 (Q7Z2W7 whole entry): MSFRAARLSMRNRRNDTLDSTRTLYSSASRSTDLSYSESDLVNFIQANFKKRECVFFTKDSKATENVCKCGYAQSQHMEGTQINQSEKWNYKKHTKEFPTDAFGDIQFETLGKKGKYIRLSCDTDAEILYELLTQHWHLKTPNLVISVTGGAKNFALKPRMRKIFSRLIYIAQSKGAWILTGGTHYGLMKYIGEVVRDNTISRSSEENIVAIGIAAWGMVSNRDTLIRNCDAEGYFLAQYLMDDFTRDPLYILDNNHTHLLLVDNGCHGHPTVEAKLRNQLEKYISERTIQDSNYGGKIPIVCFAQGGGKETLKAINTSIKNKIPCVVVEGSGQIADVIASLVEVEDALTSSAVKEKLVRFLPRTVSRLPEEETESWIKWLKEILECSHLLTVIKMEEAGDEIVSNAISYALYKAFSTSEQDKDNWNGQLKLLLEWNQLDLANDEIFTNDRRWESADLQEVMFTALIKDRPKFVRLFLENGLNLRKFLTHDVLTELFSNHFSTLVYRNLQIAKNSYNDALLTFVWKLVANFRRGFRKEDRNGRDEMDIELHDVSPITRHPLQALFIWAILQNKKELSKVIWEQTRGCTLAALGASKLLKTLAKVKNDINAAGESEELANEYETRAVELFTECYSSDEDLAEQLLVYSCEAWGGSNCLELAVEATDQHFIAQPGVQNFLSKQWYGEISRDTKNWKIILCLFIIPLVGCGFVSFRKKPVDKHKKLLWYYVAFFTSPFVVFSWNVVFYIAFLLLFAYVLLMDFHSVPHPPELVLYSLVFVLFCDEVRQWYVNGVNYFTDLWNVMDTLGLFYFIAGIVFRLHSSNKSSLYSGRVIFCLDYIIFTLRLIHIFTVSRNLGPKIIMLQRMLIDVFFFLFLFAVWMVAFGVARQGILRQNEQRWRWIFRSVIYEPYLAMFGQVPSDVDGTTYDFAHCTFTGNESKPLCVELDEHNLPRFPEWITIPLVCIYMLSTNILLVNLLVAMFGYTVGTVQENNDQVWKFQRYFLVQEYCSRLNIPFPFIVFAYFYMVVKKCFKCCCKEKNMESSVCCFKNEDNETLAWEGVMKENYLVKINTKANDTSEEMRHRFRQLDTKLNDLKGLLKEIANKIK

| Structure (SMILES) | EC50 [1] [µM] | EC50 [2] [µM] | efflux ratio at 0.5 h [3] | microsomal CLint [4] [µL/min/mg] | EC50 [5] [µM] | EC50 [6] [µM] | EC50 [7] [µM] | EC50 [8] [µM] | EC50 [9] [µM] | microsomal CLint [10] [µL/min/mg] | Papp A→B at 0.5 h [11] [×10⁻⁶ cm/s] | solubility at 2 h [12] [µM] | EC50 [13] [µM] |
| --- | --- | --- | --- | --- | --- | --- | --- | --- | --- | --- | --- | --- | --- |
| Cn1c(Cl)cnc1CNc1ccc(Cl)cc1F | 4.68 | 6.03 |  |  |  |  |  |  |  |  |  |  |  |
| Cn1c(Cl)cnc1CNc1ccc2sncc2c1 | 0.331 |  | 1.03 | 446 | 0.316 | > 63.1 | > 15.8 | > 15.8 | > 15.8 | 109 | 21.9 | 215 (≈ 59.9 µg/mL) | > 15.8 |
